Biological target: Histamine H3 receptor (Rattus norvegicus, UniProt Q9QYN8)
Test: In vitro antagonistic activity tested against Histamine H3 receptor on synaptosomes from rat cerebral cortex
Method in brief: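 Preloaded 30 min with L-[3H]histidine (0.4 µM) at 37 °C in modified Krebs-Ringer. Washed, resuspended in 2 mM K+ medium, then depolarized 2 min with 2 or 30 mM K+ (final). […] Stopped by rapid centrifugation; liquid scintillation. Ki by Cheng-Prusoff; mean ± SEM, ≥3 determinations.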

Sequence of Histamine H3 receptor (Q9QYN8 whole entry): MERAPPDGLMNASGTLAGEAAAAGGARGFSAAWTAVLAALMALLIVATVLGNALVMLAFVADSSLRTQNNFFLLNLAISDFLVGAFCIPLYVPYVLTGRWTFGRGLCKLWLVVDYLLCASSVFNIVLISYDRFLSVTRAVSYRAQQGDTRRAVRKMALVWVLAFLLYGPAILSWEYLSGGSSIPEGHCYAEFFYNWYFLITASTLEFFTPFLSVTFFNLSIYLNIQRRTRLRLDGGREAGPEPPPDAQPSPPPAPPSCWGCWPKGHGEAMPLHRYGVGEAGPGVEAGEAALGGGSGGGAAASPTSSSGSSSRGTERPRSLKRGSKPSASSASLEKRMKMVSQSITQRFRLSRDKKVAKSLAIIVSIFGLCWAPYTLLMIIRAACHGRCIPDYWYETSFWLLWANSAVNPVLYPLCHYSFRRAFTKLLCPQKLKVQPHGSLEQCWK

SMILES | Ki [nM]
O=C(CCc1ccc(I)cc1)OCCCc1cnc[nH]1 [3-(4-Iodo-phenyl)-propionic acid 3-(1H-imidazol-4-yl)-propyl ester] | 50
Nc1c(I)cc(C(=O)OCCCc2cnc[nH]2)cc1I [4-Amino-3,5-diiodo-benzoic acid 3-(1H-imidazol-4-yl)-propyl ester] | 158
Ic1ccc(CCCOCCCc2cnc[nH]2)cc1 [4-{3-[3-(4-Iodo-phenyl)-propoxy]-propyl}-1H-imidazole] | 31.6
Ic1cccc(OCCCc2cnc[nH]2)c1 [4-[3-(3-Iodo-phenoxy)-propyl]-1H-imidazole] | 16
COc1ccc(CCC(=O)OCCCc2cnc[nH]2)cc1I [3-(3-Iodo-4-methoxy-phenyl)-propionic acid 3-(1H-imidazol-4-yl)-propyl ester] | 251
Cc1ccc(C(=O)OCCCc2cnc[nH]2)cc1I [3-Iodo-4-methyl-benzoic acid 3-(1H-imidazol-4-yl)-propyl ester] | 31.6
Ic1ccc(OCCCc2cnc[nH]2)cc1 [4-[3-(4-Iodo-phenoxy)-propyl]-1H-imidazole] | 19.9
Ic1cccc(COCCCc2cnc[nH]2)c1 [4-[3-(3-Iodo-benzyloxy)-propyl]-1H-imidazole] | 6.31
Brc1ccc(COCCCc2cnc[nH]2)cc1 [4-[3-(4-Bromo-benzyloxy)-propyl]-1H-imidazole] | 12.6

Source: BindingDB's records for doi:10.1021/jm9504767 (Freie Universität Berlin, 1996)
